# From ChEMBL document CHEMBL1144979, “Combinatorial modification of natural products: synthesis and in vitro analysis of derivatives of thiazole peptide antibiotic GE2270 A: A-ring modifications” (Bioorg Med Chem Lett, 2003)
# Tests used:
# Assay type in all cases: functional
# Staphylococcus aureus [1] = assay: In vitro antibacterial activity against methicillin sensitive Staphylococcus aureus ATCC 25923
# How it was run: (§1)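 MICs by NCCLS broth dilution guidelines, modified by adding 0.02% bovine serum albumin to the growth medium; purified, resynthesized compounds tested against the expanded bacterial panel.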
# Enterococcus faecalis = assay: In vitro antibacterial activity against Vancomycin-resistant Enterococcus faecalis ATCC 51299
# Staphylococcus aureus [2] = assay: In vitro antibacterial activity against methicillin resistant Staphylococcus aureus (MRSA) ATCC 33591
# Enterococcus faecium = assay: In vitro antibacterial activity against Vancomycin-susceptible Enterococcus faecium BM4147.1; how it was run: as §1
Compound,MIC (Staphylococcus aureus [1]),MIC (Enterococcus faecalis),MIC (Staphylococcus aureus [2]),MIC (Enterococcus faecium)
CNC(=O)C[C@@H]1NC(=O)c2csc(n2)-c2ccc(-c3nc(C(=O)NCCCCO)cs3)nc2-c2csc(n2)-c2csc(n2)C(C(O)c2ccccc2)NC(=O)CNC(=O)c2nc(sc2COC)[C@H](C(C)C)NC(=O)c2nc1sc2C (stereo not given in full),0.125 µg/mL,0.125 µg/mL,0.125 µg/mL,0.06 µg/mL
CNC(=O)C[C@@H]1NC(=O)c2csc(n2)-c2ccc(-c3nc(C(=O)N[C@@H](CO)C(=O)N4CCC[C@H]4C(N)=O)cs3)nc2-c2csc(n2)-c2csc(n2)C(C(O)c2ccccc2)NC(=O)CNC(=O)c2nc(sc2COC)[C@H](C(C)C)NC(=O)c2nc1sc2C (stereo not given in full),,,0.25 µg/mL,
CNC(=O)C[C@@H]1NC(=O)c2csc(n2)-c2ccc(-c3nc(C(=O)NCCC(=O)O)cs3)nc2-c2csc(n2)-c2csc(n2)C(C(O)c2ccccc2)NC(=O)CNC(=O)c2nc(sc2COC)[C@H](C(C)C)NC(=O)c2nc1sc2C (stereo not given in full),0.5 µg/mL,0.06 µg/mL,0.5 µg/mL,0.06 µg/mL
CNC(=O)C[C@@H]1NC(=O)c2csc(n2)-c2ccc(-c3nc(C(=O)NCCCCCC(=O)O)cs3)nc2-c2csc(n2)-c2csc(n2)C(C(O)c2ccccc2)NC(=O)CNC(=O)c2nc(sc2COC)[C@H](C(C)C)NC(=O)c2nc1sc2C (stereo not given in full),0.06 µg/mL,0.03 µg/mL,0.015 µg/mL,0.03 µg/mL
CNC(=O)C[C@@H]1NC(=O)c2csc(n2)-c2ccc(-c3nc(C(=O)NCCCN4CCOCC4)cs3)nc2-c2csc(n2)-c2csc(n2)C(C(O)c2ccccc2)NC(=O)CNC(=O)c2nc(sc2COC)[C@H](C(C)C)NC(=O)c2nc1sc2C (stereo not given in full),0.125 µg/mL,0.06 µg/mL,0.06 µg/mL,0.06 µg/mL
CNC(=O)C[C@@H]1NC(=O)c2csc(n2)-c2ccc(-c3nc(C(=O)N4CC(C(=O)N[C@H](CCC(=O)O)C(=O)O)C4)cs3)nc2-c2csc(n2)-c2csc(n2)C(C(O)c2ccccc2)NC(=O)CNC(=O)c2nc(sc2COC)[C@H](C(C)C)NC(=O)c2nc1sc2C (stereo not given in full),> 32 µg/mL,,> 32 µg/mL,
CNC(=O)C[C@@H]1NC(=O)c2csc(n2)-c2ccc(-c3nc(C(=O)NCCCCN=C(N)N)cs3)nc2-c2csc(n2)-c2csc(n2)C(C(O)c2ccccc2)NC(=O)CNC(=O)c2nc(sc2COC)[C@H](C(C)C)NC(=O)c2nc1sc2C (stereo not given in full),8 µg/mL,8 µg/mL,4 µg/mL,8 µg/mL
CNC(=O)C[C@@H]1NC(=O)c2csc(n2)-c2ccc(-c3nc(C(=O)NCCN4CCOCC4)cs3)nc2-c2csc(n2)-c2csc(n2)C(C(O)c2ccccc2)NC(=O)CNC(=O)c2nc(sc2COC)[C@H](C(C)C)NC(=O)c2nc1sc2C (stereo not given in full),0.5 µg/mL,0.06 µg/mL,0.25 µg/mL,0.06 µg/mL
CNC(=O)C[C@@H]1NC(=O)c2csc(n2)-c2ccc(-c3nc(C(=O)NCCCN)cs3)nc2-c2csc(n2)-c2csc(n2)C(C(O)c2ccccc2)NC(=O)CNC(=O)c2nc(sc2COC)[C@H](C(C)C)NC(=O)c2nc1sc2C (stereo not given in full),1 µg/mL,2 µg/mL,1 µg/mL,2 µg/mL
CNC(=O)C[C@@H]1NC(=O)c2csc(n2)-c2ccc(-c3nc(C(=O)NCC[N+]4([O-])CCOCC4)cs3)nc2-c2csc(n2)-c2csc(n2)C(C(O)c2ccccc2)NC(=O)CNC(=O)c2nc(sc2COC)[C@H](C(C)C)NC(=O)c2nc1sc2C (stereo not given in full),1 µg/mL,2 µg/mL,1 µg/mL,0.5 µg/mL
CNC(=O)C[C@@H]1NC(=O)c2csc(n2)-c2ccc(-c3nc(C(=O)N[C@@H](CC(=O)O)C(=O)N[C@@H](CC(=O)O)C(N)=O)cs3)nc2-c2csc(n2)-c2csc(n2)C(C(O)c2ccccc2)NC(=O)CNC(=O)c2nc(sc2COC)[C@H](C(C)C)NC(=O)c2nc1sc2C (stereo not given in full),> 32 µg/mL,,> 32 µg/mL,
CNC(=O)C[C@@H]1NC(=O)c2csc(n2)-c2ccc(-c3nc(C(=O)NCCO)cs3)nc2-c2csc(n2)-c2csc(n2)C(C(O)c2ccccc2)NC(=O)CNC(=O)c2nc(sc2COC)[C@H](C(C)C)NC(=O)c2nc1sc2C (stereo not given in full),0.06 µg/mL,0.03 µg/mL,0.125 µg/mL,0.03 µg/mL
CNC(=O)C[C@@H]1NC(=O)c2csc(n2)-c2ccc(-c3nc(C(=O)NCCCC(=O)O)cs3)nc2-c2csc(n2)-c2csc(n2)C(C(O)c2ccccc2)NC(=O)CNC(=O)c2nc(sc2COC)[C@H](C(C)C)NC(=O)c2nc1sc2C (stereo not given in full),0.25 µg/mL,0.03 µg/mL,0.125 µg/mL,0.015 µg/mL
CNC(=O)C[C@@H]1NC(=O)c2csc(n2)-c2ccc(-c3nc(C(=O)NCCNCCO)cs3)nc2-c2csc(n2)-c2csc(n2)C(C(O)c2ccccc2)NC(=O)CNC(=O)c2nc(sc2COC)[C@H](C(C)C)NC(=O)c2nc1sc2C (stereo not given in full),2 µg/mL,4 µg/mL,2 µg/mL,2 µg/mL
CNC(=O)C[C@@H]1NC(=O)c2csc(n2)-c2ccc(-c3nc(C(=O)NCCN)cs3)nc2-c2csc(n2)-c2csc(n2)C(C(O)c2ccccc2)NC(=O)CNC(=O)c2nc(sc2COC)[C@H](C(C)C)NC(=O)c2nc1sc2C (stereo not given in full),2 µg/mL,2 µg/mL,1 µg/mL,2 µg/mL
CNC(=O)C[C@@H]1NC(=O)c2csc(n2)-c2ccc(-c3nc(CNC(=O)NCC(O)CC(=O)O)cs3)nc2-c2csc(n2)-c2csc(n2)C(C(O)c2ccccc2)NC(=O)CNC(=O)c2nc(sc2COC)[C@H](C(C)C)NC(=O)c2nc1sc2C (stereo not given in full),8 µg/mL,> 16 µg/mL,8 µg/mL,2 µg/mL
CNC(=O)C[C@@H]1NC(=O)c2csc(n2)-c2ccc(-c3nc(C(=O)NCC(O)C(=O)O)cs3)nc2-c2csc(n2)-c2csc(n2)C(C(O)c2ccccc2)NC(=O)CNC(=O)c2nc(sc2COC)[C@H](C(C)C)NC(=O)c2nc1sc2C (stereo not given in full),4 µg/mL,1 µg/mL,4 µg/mL,0.5 µg/mL
CNC(=O)C[C@@H]1NC(=O)c2csc(n2)-c2ccc(-c3nc(C(=O)N[C@@H](CCC(=O)O)C(=O)NCCCCCC(=O)O)cs3)nc2-c2csc(n2)-c2csc(n2)C(C(O)c2ccccc2)NC(=O)CNC(=O)c2nc(sc2COC)[C@H](C(C)C)NC(=O)c2nc1sc2C (stereo not given in full),> 32 µg/mL,,> 32 µg/mL,
CNC(=O)C[C@@H]1NC(=O)c2csc(n2)-c2ccc(-c3nc(C(=O)N4CC(C(N)=O)C4)cs3)nc2-c2csc(n2)-c2csc(n2)C(C(O)c2ccccc2)NC(=O)CNC(=O)c2nc(sc2COC)[C@H](C(C)C)NC(=O)c2nc1sc2C (stereo not given in full),,,0.06 µg/mL,
CNC(=O)C[C@@H]1NC(=O)c2csc(n2)-c2ccc(-c3nc(C(=O)NCCN=C(N)N)cs3)nc2-c2csc(n2)-c2csc(n2)C(C(O)c2ccccc2)NC(=O)CNC(=O)c2nc(sc2COC)[C@H](C(C)C)NC(=O)c2nc1sc2C (stereo not given in full),4 µg/mL,8 µg/mL,8 µg/mL,8 µg/mL
CNC(=O)C[C@@H]1NC(=O)c2csc(n2)-c2ccc(-c3nc(C(=O)N[C@@H](CC(=O)O)C(=O)NCCCCCC(=O)O)cs3)nc2-c2csc(n2)-c2csc(n2)C(C(O)c2ccccc2)NC(=O)CNC(=O)c2nc(sc2COC)[C@H](C(C)C)NC(=O)c2nc1sc2C (stereo not given in full),> 32 µg/mL,,> 32 µg/mL,
CNC(=O)C[C@@H]1NC(=O)c2csc(n2)-c2ccc(-c3nc(C(=O)N[C@@H](CCC(=O)O)C(=O)N4CCCC[C@H]4C(N)=O)cs3)nc2-c2csc(n2)-c2csc(n2)C(C(O)c2ccccc2)NC(=O)CNC(=O)c2nc(sc2COC)[C@H](C(C)C)NC(=O)c2nc1sc2C (stereo not given in full),,,4 µg/mL,
CNC(=O)C[C@@H]1NC(=O)c2csc(n2)-c2ccc(-c3nc(C(=O)NCC[C@H](O)C(=O)O)cs3)nc2-c2csc(n2)-c2csc(n2)C(C(O)c2ccccc2)NC(=O)CNC(=O)c2nc(sc2COC)[C@H](C(C)C)NC(=O)c2nc1sc2C (stereo not given in full),4 µg/mL,0.25 µg/mL,2 µg/mL,0.03 µg/mL
